Experimental data as given in ChEMBL document CHEMBL3045113, “Inhibition of plant-pathogenic bacteria by short synthetic cecropin A-melittin hybrid peptides” (Appl Environ Microbiol, 2006).
Values after ≈ are worked out from the molar mass of the structure shown. Active and inactive are the calls of the source. The rule behind the calls is not given here. *1 amine or outer side, *2 acyl side, *3 side chain or, on linkers, in order; H or OH if unused. Where a SMILES comes first, the peptide text is derived from it. [ ]: non-standard residue; d: D form. The star is where a group is joined. X1 = O=C([C@H](Cc1c[nH]c2ccccc12)N(Cc1ccccc1)[*:1])[*:2]; Palmitoyl = CCCCCCCCCCCCCCCC(=O)*; Tos = Cc1ccc(S(=O)(=O)*)cc1; Bz = O=C(c1ccccc1)*

Legend:
[1] = Hemolytic activity against Homo sapiens (human) RBC assessed as hemoglobin release after 1 hr; format: ADME, cell-based, Erythrocyte; conditions: red blood cells, read-out: HD50
Method in brief: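 Fresh EDTA-anticoagulated human blood was washed in Tris buffer (10 mM Tris, 150 mM NaCl, pH 7.2) and used as a 5% suspension. Equal volumes of cells and peptide at 800 to 12.5 μM were shaken for 1 h at 37°C, then centrifuged. Supernatant A540 was taken relative to buffer and a melittin full-lysis control. HD50 was derived by probit fit.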

Xanthomonas vesicatoria [2] = test: Antibacterial activity against Xanthomonas vesicatoria 2133-2 assessed as growth inhibition after 48 hr; format: functional; conditions: 2133-2, 48 h, read-out: ED50 (the source's name)
Method in brief: (§1)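 Growth was read as OD600 every hour for 48 h at 25°C in tryptic soy broth across a peptide dilution series, in duplicate, repeated twice. Growth is the area under the curve, and inhibition is given as % of the water control. ED50 comes from a probit-dose model fitted by nonlinear least squares.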

[3] = system: Pseudomonas syringae pv. syringae; test: Antibacterial activity against Pseudomonas syringae pv. syringae EPS94 assessed as growth inhibition after 48 hr; format: functional; conditions: EPS94, 48 h, read-out: ED50 (the source's name); method in brief: as §1
Erwinia amylovora [4] = test: Antibacterial activity against Erwinia amylovora PMV6076 assessed as growth inhibition after 48 hr; format: functional; conditions: PMV6076, 48 h, read-out: ED50 (the source's name); method in brief: as §1
Xanthomonas vesicatoria [5] = test: Antibacterial activity against Xanthomonas vesicatoria 2133-2 after 48 hr by broth dilution method; format: functional; conditions: 2133-2, 48 h
Method in brief: (§2)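 Broth microdilution in tryptic soy broth with bacteria from a 10⁸ CFU/ml suspension. Final peptide levels were 750 down to 25 μM, or 250 to 3.12 μM for cecropin A. Plates were held at 25°C with OD600 read hourly for 48 h, in duplicate wells, and the run was repeated twice. MIC is the lowest concentration with no growth at 48 h.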

[6] = system: Pseudomonas syringae pv. syringae; test: Antibacterial activity against Pseudomonas syringae pv. syringae EPS94 after 48 hr by broth dilution method; format: functional; conditions: EPS94, 48 h; method in brief: as §2
Erwinia amylovora [7] = test: Antibacterial activity against Erwinia amylovora PMV6076 after 48 hr by broth dilution method; format: functional; conditions: PMV6076, 48 h; method in brief: as §2
[8] = system: Pseudomonas syringae pv. syringae; test: Antibacterial activity against Pseudomonas syringae pv. syringae EPS94 at 25 to 750 uM after 48 hr by broth dilution method; format: functional, organism-based; method in brief: as §2
Erwinia amylovora [9] = test: Antibacterial activity against Erwinia amylovora PMV6076 at 25 to 750 uM after 48 hr by broth dilution method; format: functional, organism-based; method in brief: as §2
Xanthomonas vesicatoria [10] = test: Antibacterial activity against Xanthomonas vesicatoria 2133-2 at 25 to 750 uM after 48 hr by broth dilution method; format: functional, organism-based; method in brief: as §2
[11] = Stability of the compound in tris buffer at pH 7.6 at 50 ug/ml after 45 min by HPLC method in presence of proteinase K; conditions: pH 7.6, 0.75 h
Xanthomonas vesicatoria [12] = test: Bactericidal activity against Xanthomonas vesicatoria 2133-2 assessed as decrease in survival at 5 uM after 48 hr; format: functional, organism-based
Method in brief: (§3)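 LB broth cultures at 4 × 10⁶ CFU/ml were exposed to 5 μM peptide. Samples taken every 30 min over 3 h were diluted 10-fold and plated on LB agar. Colonies were counted after 48 h at 25°C, and survival is expressed as % of the starting count.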

Erwinia amylovora [13] = test: Bactericidal activity against Erwinia amylovora PMV6076 assessed as decrease in survival at 5 uM after 48 hr; format: functional, organism-based; method in brief: as §3
[14] = system: Pseudomonas syringae pv. syringae; test: Bactericidal activity against Pseudomonas syringae pv. syringae EPS94 assessed as decrease in survival at 5 uM after 48 hr; format: functional, organism-based; method in brief: as §3
Xanthomonas vesicatoria [15] = test: Bactericidal activity against Xanthomonas vesicatoria 2133-2 assessed as decrease in survival at 5 uM after 90 min; format: functional, organism-based; method in brief: as §3

Molecule | HC50 at 1 h [1] | EC50 (Xanthomonas vesicatoria [2]) | EC50 [3] | EC50 (Erwinia amylovora [4]) | MIC (Xanthomonas vesicatoria [5]) | MIC [6] | MIC (Erwinia amylovora [7]) | Activity [8] | Activity (Erwinia amylovora [9]) | Activity (Xanthomonas vesicatoria [10]) | Stability [11] | Activity (Xanthomonas vesicatoria [12]) | Activity (Erwinia amylovora [13]) | Activity [14] | Activity (Xanthomonas vesicatoria [15])
CC[C@H](C)[C@H](NC(=O)[C@H](CCCCN)NC(=O)[C@H](CCCCN)NC(=O)[C@H](Cc1ccccc1)NC(=O)[C@H](CC(C)C)NC(=O)[C@H](CCCCN)NC(=O)[C@@H](N)Cc1c[nH]c2ccccc12)C(=O)N[C@@H](CC(C)C)C(=O)N[C@@H](CCCCN)C(=O)N[C@@H](Cc1ccc(O)cc1)C(=O)N[C@@H](CC(C)C)C(N)=O | 42 µM | 2.3 µM | 2.7 µM | 3.2 µM | 2 µM (≈ 2.96 µg/mL) | 2 µM (≈ 2.96 µg/mL) | 2 µM (≈ 2.96 µg/mL) | – | – | – | – | – | – | – | –
CC[C@H](C)[C@H](NC(=O)[C@H](CCCCN)NC(=O)[C@H](CCCCN)NC(=O)[C@H](Cc1ccccc1)NC(=O)[C@H](CC(C)C)NC(=O)[C@H](CCCCN)NC(=O)[C@@H](N)CCCCN)C(=O)N[C@@H](CC(C)C)C(=O)N[C@@H](CCCCN)C(=O)N[C@@H](CCCCN)C(=O)N[C@@H](CC(C)C)C(N)=O | – | – | – | – | – | – | – | inactive | inactive | inactive | – | – | – | – | –
CC[C@H](C)[C@H](NC(=O)[C@H](CCCCN)NC(=O)[C@H](CCCCN)NC(=O)[C@H](Cc1ccccc1)NC(=O)[C@H](CC(C)C)NC(=O)[C@H](CCCCN)NC(=O)[C@H](Cc1c[nH]c2ccccc12)NC(=O)c1ccccc1)C(=O)N[C@@H](CC(C)C)C(=O)N[C@@H](CCCCN)C(=O)N[C@H](C(=O)N[C@@H](CC(C)C)C(N)=O)C(C)C (Bz-WKLFKKILKVL-NH2) | 11 µM | – | 9.5 µM | 15.1 µM | < 2 µM | 15 µM (≈ 22.8 µg/mL) | 15 µM (≈ 22.8 µg/mL) | – | – | – | Unstable | – | – | – | –
CC[C@H](C)[C@H](NC(=O)[C@H](CCCCN)NC(=O)[C@H](CCCCN)NC(=O)[C@H](Cc1ccccc1)NC(=O)[C@H](CC(C)C)NC(=O)[C@H](CCCCN)NC(=O)[C@H](Cc1c[nH]c2ccccc12)NCc1ccccc1)C(=O)N[C@@H](CC(C)C)C(=O)N[C@@H](CCCCN)C(=O)N[C@H](C(=O)N[C@@H](CC(C)C)C(N)=O)C(C)C (H-[X1]KLFKKILKVL-NH2) | 30 µM | 2.5 µM | 3.8 µM | 5 µM | 2 µM (≈ 3.01 µg/mL) | 5 µM (≈ 7.53 µg/mL) | 7 µM (≈ 10.5 µg/mL) | – | – | – | – | Active | inactive | Active | –
CCCCCCCCCCCCCCCC(=O)N[C@@H](Cc1c[nH]c2ccccc12)C(=O)N[C@@H](CCCCN)C(=O)N[C@@H](CC(C)C)C(=O)N[C@@H](Cc1ccccc1)C(=O)N[C@@H](CCCCN)C(=O)N[C@@H](CCCCN)C(=O)N[C@H](C(=O)N[C@@H](CC(C)C)C(=O)N[C@@H](CCCCN)C(=O)N[C@H](C(=O)N[C@@H](CC(C)C)C(N)=O)C(C)C)[C@@H](C)CC (Palmitoyl-WKLFKKILKVL-NH2) | 6 µM | 14.7 µM | 56.8 µM | 60 µM | 25 µM (≈ 41.3 µg/mL) | 50 µM (≈ 82.7 µg/mL) | 50 µM (≈ 82.7 µg/mL) | – | – | – | – | – | – | – | –
CC[C@H](C)[C@H](NC(=O)[C@H](CCCCN)NC(=O)[C@H](CCCCN)NC(=O)[C@H](Cc1ccccc1)NC(=O)[C@H](CC(C)C)NC(=O)[C@H](CCCCN)NC(=O)[C@H](Cc1c[nH]c2ccccc12)NS(=O)(=O)c1ccc(C)cc1)C(=O)N[C@@H](CC(C)C)C(=O)N[C@@H](CCCCN)C(=O)N[C@H](C(=O)N[C@@H](CC(C)C)C(N)=O)C(C)C (Tos-WKLFKKILKVL-NH2) | 10 µM | – | 6.9 µM | 11.2 µM | < 2 µM | 12 µM (≈ 18.8 µg/mL) | 12 µM (≈ 18.8 µg/mL) | – | – | – | – | – | – | – | –
CC[C@H](C)[C@H](NC(=O)[C@H](CCCCN)NC(=O)[C@H](CCCCN)NC(=O)[C@H](Cc1ccccc1)NC(=O)[C@H](CC(C)C)NC(=O)[C@H](CCCCN)NC(=O)[C@@H](N)CCCCN)C(=O)N[C@@H](CC(C)C)C(=O)N[C@@H](CCCCN)C(=O)N[C@@H](Cc1ccccc1)C(=O)N[C@@H](CC(C)C)C(N)=O [KKLFKKILKFL-NH2] | 203 µM | 1.9 µM | 2.1 µM | 2.5 µM | 2 µM (≈ 2.81 µg/mL) | 2 µM (≈ 2.81 µg/mL) | 2 µM (≈ 2.81 µg/mL) | – | – | – | Stable | – | Active | Active | Active
CC[C@H](C)[C@H](NC(=O)[C@H](CCCCN)NC(=O)[C@H](CCCCN)NC(=O)[C@H](Cc1ccccc1)NC(=O)[C@H](CC(C)C)NC(=O)[C@H](CCCCN)NC(=O)[C@@H](N)CCCCN)C(=O)N[C@@H](CC(C)C)C(=O)N[C@@H](CCCCN)C(=O)N[C@H](C(=O)N[C@@H](CC(C)C)C(N)=O)C(C)C [KKLFKKILKVL-NH2] | 334 µM | 7.3 µM | 1.6 µM | 4.3 µM | 12 µM (≈ 16.3 µg/mL) | 2 µM (≈ 2.71 µg/mL) | 5 µM (≈ 6.78 µg/mL) | – | – | – | Unstable | Active | Active | Active | –
Ac-WKLFKKILKVL-NH2 | 17 µM | 2 µM | 4.3 µM | 9 µM | 2 µM | 7 µM | 10 µM | – | – | – | Unstable | – | – | – | –
H-FKLFKKILKVL-NH2 | – | – | – | – | – | – | – | inactive | inactive | inactive | – | – | – | – | –
H-LKLFKKILKVL-NH2 | 190 µM | 4.1 µM | 3.2 µM | 4.3 µM | 10 µM | 5 µM | 5 µM | – | – | – | Unstable | Active | Active | Active | –
H-WKLFKKILKFL-NH2 | 32 µM | – | 1.9 µM | 1.3 µM | < 2 µM | 5 µM | 5 µM | – | – | – | – | – | – | – | –
H-WKLFKKILKKL-NH2 | – | – | – | – | – | – | – | inactive | inactive | inactive | – | – | – | – | –
H-WKLFKKILKVL-NH2 | 104 µM | 3.6 µM | 5.5 µM | 5.5 µM | 7 µM | 7 µM | 7 µM | – | – | – | Unstable | Active | Active | Active | –
H-WKLFKKILKWL-NH2 | 26 µM | – | 2.5 µM | 3 µM | < 2 µM | 5 µM | 5 µM | – | – | – | – | – | – | – | –
H-YKLFKKILKVL-NH2 | – | – | – | – | – | – | – | inactive | inactive | inactive | – | – | – | – | –
